DENV2 CPE rescue = protects cells from dengue virus 2 cytopathic effect. AID 651640. CPE inhibition, % at 9.99 µM. DENV2-infected cells, cytopathic effect rescue, plate reader. actives 1.7% (n = 350,000); in the data active means CPE inhibition above about 20%, passing the limit was not always enough; tested in BHK-21 cells;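 further: 0% = median of neutral control wells and 100% = median of positive control wells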
E-sel inducer = induces E-selectin expression in human endothelial cells | P16581 | HUVEC E-selectin immunofluorescence imaging; normalized: neutral wells 0, TNF-alpha wells 100 | activation, % at 7.58 µM | actives 0.37% (n = 260,000);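 active means mean E-selectin-positive cell signal at least 10% of the positive control, reached in at least 60% of replicates, without over 20% cell loss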
Target sequence (P16581 whole entry, looked up): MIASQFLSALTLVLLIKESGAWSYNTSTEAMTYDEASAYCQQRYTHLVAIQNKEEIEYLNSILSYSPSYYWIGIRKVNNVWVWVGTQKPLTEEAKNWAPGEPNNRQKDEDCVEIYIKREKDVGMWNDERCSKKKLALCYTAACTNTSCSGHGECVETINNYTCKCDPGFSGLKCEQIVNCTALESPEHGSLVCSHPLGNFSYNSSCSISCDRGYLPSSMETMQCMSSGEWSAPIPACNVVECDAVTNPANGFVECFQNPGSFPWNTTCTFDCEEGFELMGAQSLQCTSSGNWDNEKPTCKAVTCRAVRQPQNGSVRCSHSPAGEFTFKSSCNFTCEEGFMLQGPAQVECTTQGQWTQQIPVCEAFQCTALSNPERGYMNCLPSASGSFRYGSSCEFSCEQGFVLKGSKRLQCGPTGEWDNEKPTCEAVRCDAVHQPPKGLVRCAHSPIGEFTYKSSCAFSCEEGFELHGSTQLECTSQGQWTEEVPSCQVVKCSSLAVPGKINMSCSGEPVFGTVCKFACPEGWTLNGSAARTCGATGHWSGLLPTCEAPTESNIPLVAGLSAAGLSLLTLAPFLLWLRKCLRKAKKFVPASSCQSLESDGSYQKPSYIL
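Assay system: HUVEC, human umbilical vein endothelial cells / Amount: 3,000 HUVEC/well / Controls: TNF-alpha positive control, DMSO neutral control / Compound dosing: single concentration / Medium: EGM-2 over gelatin coat / Evaluation: percent E-selectin-positive cells / Signal: immunofluorescence imaging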
miR-122 sensor = blocks miR-122 activity in Huh7 sensor cells | actives 0.3% (n = 340,000) | Huh7 miR-122 Renilla luciferase sensor, 48 h; neutral wells = 0, positive control = 100 | activation (reporter increase), % at 12.5 µM;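 active means mean replicate activation score at least 90 and every replicate individually at or above 90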;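 further: higher luciferase means less miR-122 activity so hits act as miR-122 inhibitors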
Cneo AK release = Cryptococcus neoformans lysis via adenylate kinase release | C. neoformans lysis, adenylate kinase release luminescence, 4 h; normalised: neutral wells 0, clomiphene wells 100 | lysis activity, % at 15 µM | actives 0.2% (n = 360,000);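 active means mean lysis activity across replicates of at least 80%, whatever share of replicates individually reach that level; inactive means mean lysis activity below 80%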
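Assay system: C. neoformans cells. Amount: yeast cell density of 5 × 10^6 cells/mL. Technique: AK luminescence. Buffer or medium: YPD. Times: static 4 h at 37 °C with compound, 1 h detection. Dosing: single-point compound dose. Read-out: lysis from increased AK signal.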
Ecoli rRNA inh = selective bacterial rRNA inhibition in E. coli; actives 1.6% (n = 350,000); AID 720706; E. coli WT GFP vs humanized-ribosome RFP mutants, fluorescence, 24 h; active compounds read low; DMSO median 0, no signal -100; GFP signal change (wild-type ribosome), % (test concentration not listed);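 active means significant combined selectivity score with lowered wild-type GFP, culture density cut under 30%, mutant RFP and density less affected; inactive means any of these conditions unmet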
An asterisk follows results filed as active; ? = inconclusive; nt = no result shown; [ ] = remark or other dose. This is a sample that favours compounds with a hit; in the whole collection about 3.1% have one here.

SMILES | DENV2 CPE rescue | E-sel inducer | miR-122 sensor | Cneo AK release | Ecoli rRNA inh
OC[C@H]1O[C@@H](n2cnc3c(Nc4ccccc4)ncnc32)[C@H](O)[C@@H]1O | -0.3 | 2.2 | 2.3 | -1.9 | nt
C/C=C/c1ccc([C@H]2[C@@H](CO)N(CCC(F)(F)F)C23CN(C(=O)CC2CC2)C3)cc1 | 65.1* | 0.2 | nt | nt | -5.4
CCOC(=O)C1(C(N)=O)OC1(c1ccc(Cl)cc1)c1ccccc1Cl (stereo not drawn) | 2.5 | -0.1 | -3.7 | 0.8 | -18.7*
C[C@H](CO)N1C[C@H](C)[C@H](CN(C)C(=O)Nc2ccc3c(c2)OCO3)Oc2ccc(NC(=O)CCCCCC(=O)Nc3ccccc3N)cc2CC1=O | 3.0 | 391.7* | -7.0[16.7 µM] | 0.3 | 3.7
O=C(CC(=O)Nc1ccccc1[N+](=O)[O-])Nc1ccccc1[N+](=O)[O-] | -4.1 | 0.7 | 6.1 | -0.1 | -15.1
CC(C)(C)c1ccc(S(=O)(=O)NCC2CCCO2)cc1 (stereo not drawn) | -2.4 | nt | 23.3 | 5.0 | -10.2
COCC#Cc1ccc2c(c1)O[C@H](CN(C)Cc1ccccc1)[C@@H](C)CN([C@H](C)CO)S2(=O)=O | 28.2* | 0.0 | 31.6[16.7 µM] | 0.1 | -16.9
COc1cccc(CSc2nnc(CSc3nc4nc(C)cc(C)n4n3)s2)c1 | 0.0 | nt | -6.6 | 2.4 | -29.1*
C[C@H](CO)N1C[C@H](C)[C@H](CN(C)S(=O)(=O)c2ccc(F)cc2)OCCCC[C@H](C)Oc2ccc(NS(=O)(=O)c3cccs3)cc2C1=O | -12.6 | 0.3 | -0.8[16.7 µM] | -1.5 | -4.9
CC(=O)n1cc(N(C(=O)CCl)c2ccc([N+](=O)[O-])cc2)c2ccccc21 | -15.0 | nt | -6.5 | 0.7 | -35.8*
COc1cccc(NC(=O)C[C@H]2CC[C@H]3[C@@H](COc4ccc(NC(=O)C5CCC5)cc4C(=O)N3C)O2)c1 | nt | nt | nt | nt | -6.0
CCCc1nc2oc3ccccc3c(=O)c2c(=O)n1-c1ccccc1 | -5.3 | 0.0 | 3.3 | 0.7 | -29.9*
O=C1c2ccccc2C(=O)N1Cc1ccco1 | nt | nt | 0.3 | 0.7 | nt
COCCCN1C(=O)C(CC(=O)NC(c2ccccc2)c2ccccc2)CC(C(=O)N(C(C)C)C(C)C)=C1C (stereo not drawn) | 56.8* | 0.0 | -2.6 | -31.8 | -5.9
N#Cc1ccc(-c2ccc([C@@H]3[C@H](CO)N4CCCCN(S(=O)(=O)c5ccccc5)C[C@@H]34)cc2)cc1 | 23.4* | 0.1 | 6.8[16.7 µM] | -1.7 | -37.4
O=C(O)CSc1c(-c2ccccc2)c2cc(Cl)ccc2[nH]c1=O | -1.6 | -3.0 | nt | nt | -28.1*
C[C@H]1CCCCO[C@H](CN(C)Cc2ccc3c(c2)OCO3)[C@@H](C)CN([C@@H](C)CO)C(=O)c2cc(NC(=O)c3ccncc3)ccc2O1 | -7.2 | 0.3 | 25.5[16.7 µM] | 4.5 | 0.8
O=C(O)C[C@H]1C[C@H]2c3cc(NC(=O)NC4CCCC4)ccc3O[C@H]2[C@H](CO)O1 | 35.5* | 0.1 | -6.4[16.7 µM] | -0.9 | 3.5
COc1cccc(CNC(=O)CN2c3cccc4cccc(c34)S2(=O)=O)c1 | ? | 1.9 | -3.3 | -0.9 | -36.8*
CO[C@H]1CN(C)C(=O)c2cc(NS(=O)(=O)CC(F)(F)F)ccc2OC[C@@H](C)N(CC2CCCCC2)C[C@H]1C | -0.7 | 0.0 | nt | 0.6 | 1.8
C[C@H](CO)N1C[C@H](C)[C@@H](CN(C)CC2CCCCC2)Oc2ccc(NC(=O)Nc3ccc4c(c3)OCO4)cc2CC1=O | 29.3* | -0.2 | 10.7[16.7 µM] | 2.5 | 0.8
COc1ccc2c3c(n(C)c2c1)[C@H](CO)N(C(=O)CN(C)C)CC31CN(C(=O)C2CCC2)C1 | 2.4 | 0.0 | nt | nt | 3.0
Cc1ccc(CSCC(=O)N(C)CC(=O)Nc2ccccc2Cl)cc1 | -4.4 | -0.3 | -3.8 | nt | -21.1*
COCC#Cc1ccc2c(c1)O[C@@H](CN(C)Cc1ccncc1)[C@H](C)CN([C@H](C)CO)S2(=O)=O | 20.3* | 0.1 | -1.6[16.7 µM] | -2.0 | -16.5
CN(C)S(=O)(=O)c1ccc(Cl)c(NC(=O)CSc2nnnn2-c2ccc(O)cc2)c1 | -0.7 | 2.2 | nt | nt | -29.4*
SMILES | DENV2 CPE rescue | E-sel inducer | miR-122 sensor | Cneo AK release | Ecoli rRNA inh
C[C@H](CO)N1C[C@H](C)[C@H](CN(C)Cc2ccc(C(F)(F)F)cc2)OCCCC[C@H](C)Oc2ccc(NC(=O)C3CCCCC3)cc2C1=O | -11.4 | -0.2 | -11.3[16.7 µM] | 2.0 | -1.9
C[C@@H]1CN([C@H](C)CO)C(=O)c2cc(-c3ccc(F)cc3)cnc2O[C@H]1CN(C)CC1CCCCC1 | -0.7 | 0.5 | -14.7[16.7 µM] | 105.8* | 0.0
CC(C)(C)S(=O)N1Cc2cc(C(=O)NCc3ccc4c(c3)OCO4)nc(-c3cccc(C#CCC4CCCC4)c3)c2[C@@H]1CCO (stereo partly drawn) | 49.4* | nt | nt | nt | nt
Cc1ccc(CSCC(=O)N(C)CC(=O)Nc2c(Cl)cccc2Cl)cc1 | 11.0 | nt | -4.8 | 1.4 | -0.5
Cc1ccc(-n2c(O)c(C=Nc3ccccc3-c3n[nH]c(=S)[nH]c3=O)c3ccccc3c2=O)cc1C | 1.7 | nt | -8.2 | nt | -37.9*
COc1c(Br)cc([N+](=O)[O-])c(OC)c1C(=O)NC(=O)Nc1c(Cl)cccc1Cl | 7.4 | nt | 3.9 | -0.5 | -38.1*
C/C=C/c1ccc([C@@H]2[C@H](CO)N(CC3CCCC3)C23CN(S(=O)(=O)CC)C3)cc1 | -5.9 | -0.1 | nt | nt | -11.3
O=C(CC(F)(F)F)N1C[C@@H]2[C@H](c3ccccc31)[C@H](CO)N2C(=O)C1CCCC1 | 21.0* | -0.2 | 50.0[16.7 µM] | -5.0 | -2.9
Cc1ccccc1NS(=O)(=O)c1ccc(S(=O)(=O)N2CCCC2)cc1 | 22.4* | 0.1 | -11.0 | -0.5 | -13.7
Cc1ccccc1S(=O)(=O)NCC[C@H]1CC[C@H](NC(=O)C2CCOCC2)[C@H](CO)O1 | 3.0 | 0.1 | 22.9[16.7 µM] | -2.0 | 0.1
COc1ccccc1-c1cnc2c(c1)C(=O)N([C@H](C)CO)C[C@H](C)[C@H](CN(C)CC1CC1)O2 | nt | 0.5 | -2.8[16.7 µM] | nt | -0.7
COc1ccc2c(c1)CC/C(=C/c1ccccn1)C2=O | -1.5 | 0.3 | -4.5 | -5.2 | 0.3
O=C(Oc1c(-c2ccccc2)c(=O)n2c3c(cccc13)CC2)c1ccccc1 | ? | 0.2 | 1.7 | 8.4 | -28.1*
O=C(C1CCCCC1)N1[C@@H](CO)[C@@H](c2ccccc2)C12CN(Cc1ccc(F)cc1)C2 | -7.3 | 0.0 | nt | nt | -5.1
CC(C)(Cc1ccc(O)cc1)NC(=O)CC(=O)N/N=C/c1ccc([N+](=O)[O-])cc1 | 8.5 | nt | 4.7 | nt | -17.1*
CC(=O)c1ccc(NC(=O)C2=CC(c3cccs3)=NS(=O)(=O)N2C)cc1 | 15.2 | nt | -8.2 | 5.9 | -21.1*
COc1ccc(-c2cnc3c(c2)C(=O)N([C@@H](C)CO)C[C@H](C)[C@@H](CN(C)S(C)(=O)=O)O3)cc1 | 9.4 | -0.6 | 18.3[16.7 µM] | 81.3* | 3.1
Cc1ccc(Cn2nnc3c(=O)n(CC(=O)OCc4ccccc4)cnc32)cc1 | -5.3 | nt | -0.8 | -18.8 | -1.1
COc1ccc2c3c([nH]c2c1)[C@H](CO)N(C(=O)Nc1ccc(F)cc1)CC31CCN(C(=O)Nc2ccc3c(c2)OCO3)CC1 | 61.4* | 0.2 | nt | nt | -2.8
CC(=O)c1c(C)[nH]c(C(=O)COC(=O)c2cc(S(=O)(=O)N(C)c3ccccc3)ccc2Cl)c1C | -3.4 | 0.0 | nt | nt | -27.8*
C[C@H](NC(=O)[C@H]1N[C@H]2c3ccc(-c4cccnc4)c(=O)n3C[C@H]2[C@@H]1CO)c1ccccc1 | 117.0* | 0.2 | nt | -1.3 | -2.7
O=C(C[C@H]1C[C@@H]2c3cc(NC(=O)NC4CCCCC4)ccc3O[C@@H]2[C@@H](CO)O1)NC1CCCC1 | -9.5 | 0.0 | nt | nt | -5.5

From PubChem BioAssay
